# Measured values reported in ChEMBL document CHEMBL5370536, “Design, synthesis, and biological activity of dual monoamine oxidase A and heat shock protein 90 inhibitors, N-Methylpropargylamine-conjugated 4-isopropylresorcinol for glioblastoma” (Eur J Med Chem, 2023).
# Activity calls are given as the source filed them. The rule behind the calls is not given here.
# Assays:
# [1] = target: T1, Amine oxidase [flavin-containing] A (Mus musculus, UniProt Q64133); assay: Inhibition of MAO A in mouse GL26 cells preincubated for 20 mins followed by 14C-labeled 5-hydroxytryptamine addition and measured after 20 mins by scintillation counter analysis; assay type: cell-based
# T1 sequence (Q64133 whole entry): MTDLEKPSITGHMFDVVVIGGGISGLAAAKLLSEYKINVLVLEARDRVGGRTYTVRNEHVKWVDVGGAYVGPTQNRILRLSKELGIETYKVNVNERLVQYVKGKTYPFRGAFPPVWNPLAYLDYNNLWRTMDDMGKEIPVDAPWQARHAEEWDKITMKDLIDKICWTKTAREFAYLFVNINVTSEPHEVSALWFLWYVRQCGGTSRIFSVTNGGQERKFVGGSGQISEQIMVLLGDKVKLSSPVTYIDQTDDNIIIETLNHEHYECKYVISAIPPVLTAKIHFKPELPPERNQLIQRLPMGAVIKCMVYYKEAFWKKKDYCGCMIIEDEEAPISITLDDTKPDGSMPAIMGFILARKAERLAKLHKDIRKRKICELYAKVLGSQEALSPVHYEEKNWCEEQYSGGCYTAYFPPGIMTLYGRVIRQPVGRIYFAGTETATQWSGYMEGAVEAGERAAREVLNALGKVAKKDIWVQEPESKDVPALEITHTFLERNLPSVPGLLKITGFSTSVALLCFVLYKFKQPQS
# [2] = target: Heat shock protein HSP 90-alpha (Homo sapiens, UniProt P07900); assay: Inhibition of human recombinant HSP90alpha preincubated for 30 mins followed by FITC-GM addition and mesured after 3 hrs by fluorescence polarization assay
# [3] = Antiproliferative activity against mouse GL26 cells assessed as inhibition of cell growth measured after 48 hrs by MTT assay; assay type: functional, cell-based; conditions: GL26, 48 h
# Procedure, shortened: (§1)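 Cells plated at 5×10³ per well 24 h before compound and grown in DMEM with 10% FBS at 37°C, 5% CO₂. After 48 h exposure, the medium was replaced with 0.5 mg/mL MTT for 3 h. Formazan was dissolved in DMSO and read at 570 nm.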
# U-251 [4] = assay: Antiproliferative activity against human Temozolomide-resistant U-251 cells assessed as inhibition of cell growth measured after 48 hrs by MTT assay; assay type: functional, cell-based; conditions: U-251, 48 h; procedure, shortened: as §1
# U-87 MG = assay: Antiproliferative activity against human U-87 MG cells assessed as inhibition of cell growth measured after 72 hrs by CCK8 method; assay type: functional, cell-based, U-87MG ATCC
# Procedure, shortened: (§2)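 Cell lines from ATCC or from patient surgical specimens (P1S, P3, P3R), kept in DMEM with 10% FBS and 1% penicillin/streptomycin at 37°C, 5% CO₂. P3R medium also held 50 μM TMZ. Cells were seeded at 2×10³/well 24 h before compound, then exposed 72 h.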
# [5] = Antiproliferative activity against human U373 MG cells assessed as inhibition of cell growth measured after 72 hrs by CCK8 method; assay type: functional, cell-based, U-373MG ATCC; procedure, shortened: as §2
# LN-229 = assay: Antiproliferative activity against human LN-229 cells assessed as inhibition of cell growth measured after 72 hrs by CCK8 method; assay type: functional, cell-based; conditions: LN-229, 72 h; procedure, shortened: as §2
# A 172 = assay: Antiproliferative activity against human A-172 cells assessed as inhibition of cell growth measured after 72 hrs by CCK8 method; assay type: functional, cell-based; conditions: A 172, 72 h; procedure, shortened: as §2
# T98G = assay: Antiproliferative activity against human T98G cells assessed as inhibition of cell growth measured after 72 hrs by CCK8 method; assay type: functional, cell-based; procedure, shortened: as §2
# [6] = Antiproliferative activity against human patient-derived, TMZ-resistant and concurrent chemo-radiotherapy (CCRT)-resistant P1S cell assessed as inhibition of cell growth measured after 72 hrs by CCK8 method; assay type: functional, cell-based; procedure, shortened: as §2
# [7] = Antiproliferative activity against human patient-derived P3 cell assessed as inhibition of cell growth measured after 72 hrs by CCK8 method; assay type: functional, cell-based; procedure, shortened: as §2
# [8] = Antiproliferative activity against human patient-derived TMZ-resistant GBM cells with MGMT negative P3R cell assessed as inhibition of cell growth measured after 72 hrs by CCK8 method; assay type: functional, cell-based; procedure, shortened: as §2
# GL26 [9] = assay: Downregulation of HER2 expression in mouse GL26 cells incubated for 24 hrs by Western blot analysis; assay type: functional, cell-based; conditions: dose 0.1-3 µM
# GL26 [10] = assay: Downregulation of Akt phosphorylation expression at Ser 473 residues in mouse GL26 cells incubated for 24 hrs by Western blot analysis; assay type: functional, cell-based; conditions: dose 0.1-3 µM
# U-251 [11] = assay: Downregulation of HER2 expression in human Temozolomide-resistant U-251 cells incubated for 24 hrs by Western blot analysis; assay type: functional, cell-based; conditions: dose 0.1-3 µM
# U-251 [12] = assay: Downregulation of Akt phosphorylation expression at Ser 473 residues in human Temozolomide-resistant U-251 cells incubated for 24 hrs by Western blot analysis; assay type: functional, cell-based; conditions: dose 0.1-3 µM
# U-251 [13] = assay: Upregulation of HSP70 expression in human Temozolomide-resistant U-251 cells incubated for 24 hrs by Western blot analysis; assay type: functional, cell-based; conditions: dose 0.1-3 µM
# GL26 [14] = assay: Upregulation of HSP70 expression in mouse GL26 cells incubated for 24 hrs by Western blot analysis; assay type: functional, cell-based; conditions: dose 0.1-3 µM
# GL26 [15] = assay: Downregulation of IFN-gamma induced PD-L1 expression in mouse GL26 cells incubated for 24 hrs by flow cytometry analysis; assay type: functional, cell-based
# Procedure, shortened: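 GL26 cells at 3.6 × 10⁵ per well were treated at various concentrations with or without 10 ng/mL IFN-γ for 24 h. Cells were stained with goat anti-PD-L1 for 1 h in PBS/0.05% BSA, then FITC donkey anti-goat for 1 h, and read by flow cytometry. MFI was normalised to the secondary-antibody-only isotype control and expressed as an MFI ratio.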
# HCT-116 [16] = assay: Downregulation of PD-L1 expression in human HCT-116 cells; assay type: functional, cell-based
# Procedure, shortened: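 HCT116 cells at 3 × 10⁵ per well were treated at various concentrations with or without 20 ng/mL IFN-γ for 48 h. Cells were stained with mouse anti-PD-L1 for 1 h in PBS/0.05% BSA, then FITC goat anti-mouse for 1 h. Surface FITC mean fluorescence intensity was measured by flow cytometry.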
# [17] = Antitumor activity against mouse GL26 cells xenografted in C57BL/6J mouse model assessed as tumor growth inhibition at 25 mg/kg, ip administered daily for 3 days followed by every 3 days for 14 days by caliper method relative to control; assay type: functional; conditions: GL26, 336 h, time 14 day, read-out: TGI
# Procedure, shortened: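 Male C57BL/6J mice aged 8-9 weeks received 2 × 10⁵ GL26 cells subcutaneously in the lower back. From day 9 after implantation, once tumours were palpable, 25 mg/kg was given i.p. daily for 3 days and then every 3 days over 14 days. Caliper volume was length × width² ÷ 2. TGI% was taken relative to the mean tumour size of the vehicle group.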
# SF-268 = assay: Growth inhibition of human SF-268 cells incubated for 48 hrs by SRB assay; assay type: functional
# Procedure, shortened: (§3)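 NCI-60 panel screen: cells seeded at 5000 to 40000 per well according to doubling time, 24 h before drug addition at various concentrations. A time-zero plate was TCA-fixed at drug addition. After 48 h drug exposure, growth was read by sulforhodamine B staining. Percent growth = [(Ti − Tz)/(C − Tz)] × 100, and GI50 is the concentration at which this equals 50.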
# SF-295 = assay: Growth inhibition of human SF-295 cells incubated for 48 hrs by SRB assay; assay type: functional; procedure, shortened: as §3
# SF-539 = assay: Growth inhibition of human SF-539 cells incubated for 48 hrs by SRB assay; assay type: functional; procedure, shortened: as §3
# SNB-19 = assay: Growth inhibition of human SNB-19 cells incubated for 48 hrs by SRB assay; assay type: functional; procedure, shortened: as §3
# SNB-75 = assay: Growth inhibition of human SNB-75 cells incubated for 48 hrs by SRB assay; assay type: functional; procedure, shortened: as §3
# U-251 [18] = assay: Growth inhibition of human U-251 cells incubated for 48 hrs by SRB assay; assay type: functional; procedure, shortened: as §3
# K562 = assay: Growth inhibition of human K562 cells incubated for 48 hrs by SRB assay; assay type: functional; procedure, shortened: as §3
# RPMI-8226 = assay: Growth inhibition of human RPMI-8226 cells incubated for 48 hrs by SRB assay; assay type: functional; procedure, shortened: as §3
# A549 = assay: Growth inhibition of human A549 cells incubated for 48 hrs by SRB assay; assay type: functional; procedure, shortened: as §3
# NCI-H460 = assay: Growth inhibition of human NCI-H460 cells incubated for 48 hrs by SRB assay; assay type: functional; procedure, shortened: as §3
# NCI-H522 = assay: Growth inhibition of human NCI-H522 cells incubated for 48 hrs by SRB assay; assay type: functional; procedure, shortened: as §3
# HCT-116 [19] = assay: Growth inhibition of human HCT-116 cells incubated for 48 hrs by SRB assay; assay type: functional; procedure, shortened: as §3
# SW-620 = assay: Growth inhibition of human SW-620 cells incubated for 48 hrs by SRB assay; assay type: functional; procedure, shortened: as §3
smiles,measurement,setting,value
C#CCN(C)CCCOc1cccc(N(CC)C(=O)c2cc(C(C)C)c(O)cc2O)c1Cl,IC50,[1],2270 nM
C#CCN(C)CCCOc1ccc(N(CC)C(=O)c2cc(C(C)C)c(O)cc2O)cc1Cl,IC50,[1],4580 nM
same,IC50,[2],16 nM
same,IC50,[3],490 nM
same,IC50,U-251 [4],260 nM
same,IC50,U-87 MG,360 nM
same,IC50,[5],890 nM
same,IC50,LN-229,310 nM
same,IC50,A 172,890 nM
same,IC50,T98G,460 nM
same,IC50,[6],680 nM
same,IC50,[7],2930 nM
same,IC50,[8],1450 nM
same,Activity,GL26 [9],Dose-Dependent Effect
same,Activity,GL26 [10],Dose-Dependent Effect
same,Activity,U-251 [11],Dose-Dependent Effect
same,Activity,U-251 [12],Dose-Dependent Effect
same,Activity,U-251 [13],Dose-Dependent Effect
same,Activity,GL26 [14],Dose-Dependent Effect
same,Activity,GL26 [15],Dose-Dependent Effect
same,Activity,HCT-116 [16],Active
same,inhibition in vivo at 25 mg/kg,[17],59.8%
same,GI50,SF-268,1430 nM
same,GI50,SF-295,320 nM
same,GI50,SF-539,310 nM
same,GI50,SNB-19,440 nM
same,GI50,SNB-75,860 nM
same,GI50,U-251 [18],370 nM
same,GI50,K562,70 nM
same,GI50,RPMI-8226,330 nM
same,GI50,A549,140 nM
same,GI50,NCI-H460,50 nM
same,GI50,NCI-H522,70 nM
same,GI50,HCT-116 [19],80 nM
same,GI50,SW-620,240 nM
C#CCN(C)CCCOc1ccc(NC(=O)c2cc(C(C)C)c(O)cc2O)cc1Cl,IC50,[1],110 nM
same,IC50,[2],> 10000 nM
same,IC50,[3],> 10000 nM
same,IC50,U-251 [4],> 10000 nM
C#CCN(C)CCCOc1cc(N(C)C(=O)c2cc(C(C)C)c(O)cc2O)ccc1Cl,IC50,[1],> 10000 nM
C#CCN(C)CCCOc1cc(NC(=O)c2cc(C(C)C)c(O)cc2O)ccc1Cl,IC50,[1],2360 nM
C#CCN(C)CCCOc1cc(N(CC)C(=O)c2cc(C(C)C)c(O)cc2O)ccc1Cl,IC50,[1],> 10000 nM
C#CCN(C)CCCOc1cccc(NC(=O)c2cc(C(C)C)c(O)cc2O)c1Cl,IC50,[1],2360 nM
